MBD2 inh: MBD2-methylated oligo binding inhibition; inhibition, % at 4.4 µM; AID 686964; 370,000 compounds, 0.31% hits; Q9UBB5; TR-FRET, MBD2 binding to methylated oligonucleotide; in the data active means inhibition above about 13%
Target sequence (Q9UBB5 whole entry, looked up): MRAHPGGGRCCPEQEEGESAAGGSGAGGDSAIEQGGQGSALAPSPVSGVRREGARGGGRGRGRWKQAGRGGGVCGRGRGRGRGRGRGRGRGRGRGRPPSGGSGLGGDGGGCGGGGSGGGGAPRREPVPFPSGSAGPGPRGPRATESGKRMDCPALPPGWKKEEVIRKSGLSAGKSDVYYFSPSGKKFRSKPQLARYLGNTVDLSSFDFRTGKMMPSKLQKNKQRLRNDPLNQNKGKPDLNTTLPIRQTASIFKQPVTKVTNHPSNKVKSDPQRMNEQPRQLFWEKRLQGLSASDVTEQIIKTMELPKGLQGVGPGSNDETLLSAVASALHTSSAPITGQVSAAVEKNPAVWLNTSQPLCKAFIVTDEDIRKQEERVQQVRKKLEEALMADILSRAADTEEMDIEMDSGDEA
rCAG binder: molecules binding r(CAG) RNA repeats; inhibition, % at 3 µM; 370,000 compounds, 1.3% hits; r(CAG) RNA repeat, TO-PRO-1 dye displacement fluorescence;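 active means inhibition above the plate cutoff, the mean of all test compounds on that plate plus 3 SD, cut at about 35% in these data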;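 further: 0% = DMSO alone and 100% = 100 µM mitoxantrone as full dye displacement; higher means more dye released from RNA so lower well fluorescence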
ATG4B inh: inhibitors of human ATG4B cysteine protease; 340,000 compounds, 0.51% hits; inhibition, % at 8.33 µM; AID 504462; ATG4B cleavage of LC3-PLA2, NBD-HPC fluorescence, 1 h; Q9Y4P1; in the data active means inhibition above about 40%
LEDGF integ inh: blocks HIV-1 LEDGF/p75-dependent DNA integration. 370,000 compounds, 0.64% hits. inhibition, % at 3.7 µM. TR-FRET IN-LEDGF/p75 DNA integration, Eu/Cy5. AID 743269;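 active means inhibition above the screen-wide mean plus 3 SD, cut at about 13% in these data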;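 further: signal is the Cy5 over europium emission ratio at 671 and 618 nm; 0% = plate median of compound wells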
UHRF1 MBD2 ctr: UHRF1 methyl-DNA binding inhibition. Q96T88. UHRF1 binding to methylated oligo, TR-FRET. inhibition, % at 4.4 µM. 370,000 compounds, 0.75% hits. AID 687016; in the data active means inhibition above about 21%;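 further: UHRF1 SRA domain binding a hemimethylated CpG hairpin DNA probe; 0% = median of test compound wells and 100% = reference inhibitor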
CSN inh: CSN deneddylation inhibition; Q92905; Purified CSN, SCF-Nedd8-OG deneddylation, fluorescence polarization; inhibition, % at 12.5 µM; 360,000 compounds, 0.38% hits; AID 651999;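 active means pattern-corrected inhibition above about 35%, with an unprinted fluorescence ratio check between 0.5 and 1.5, limit read from the data, passing the limit was not always enough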;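 further: 0% = enzyme with substrate and 100% = substrate without enzyme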
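Assay system: purified human Csn5 enzyme expressed in HEK293T cells; Input: 0.24 nM Csn5 enzyme, final concentration; Reagent: 10 nM SCFSkp2-Nedd8OG; Compound dosing: 12.5 µM single point; Times: reaction 90 min, room temperature; Technique: fluorescence polarization readout.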
Numbers without * were called inactive; x = no result given. A selection: hits, their analogues and other compounds. The true share with any hit is near 3.1%.

SMILES | MBD2 inh | rCAG binder | ATG4B inh | LEDGF integ inh | UHRF1 MBD2 ctr | CSN inh
COC(=O)[C@]12C[C@H](CC(=O)N3CCOCC3)C(=O)N(Cc3cccc4ccccc34)C1=C[C@H](C(C)C)O[C@@H]2C1CC1 | 1 | 4 | x | -1 | 1 | x
CCOC(=O)[C@]12CCCCC/C=C\1N(CCc1ccc(Cl)cc1)C(=O)[C@H]2CC(=O)NCCCCc1ccccc1 | -1 | 6 | x | -3 | 2 | x
O=C(Nc1ccc(Br)cc1)c1cccc(S(=O)(=O)Nc2cnc3ccccc3c2)c1 | -2 | 80* | 5 | -2 | -4 | 5
C=CCCC(=O)N[C@H]1CC[C@@]23CCCN2C(=O)CCC[C@H]3[C@H]1C | 3 | x | x | -2 | -1 | x
CCc1sc(C(=O)NCc2ccco2)cc1Br | 2 | 5 | 5 | 13 | 26* | -6
O=C(Nc1ccc(F)cc1)Nc1ccc(N2CCCC2)c(S(=O)(=O)Nc2ccccc2Cl)c1 | 6 | 37* | 35 | 0 | 6 | -4
Cc1cc(S(=O)(=O)N2CCCC(N(C)CCc3ccccn3)C2)c(C)cc1Cl (stereo unspecified) | 9 | -6 | 3 | 3 | 23* | 4
O=C(NCc1ccco1)c1cccc2c1C(=O)c1ccc(N3CCC(Cc4ccccc4)CC3)cc1S2(=O)=O | x | x | -7 | x | x | 14
C/C=C(\C)C(=O)OC1CC(C)(C)C[C@H]2C3=CC[C@@H]4[C@@]5(C)CCC(O[C@@H]6O[C@@H](C(=O)O)[C@@H](O)C(O[C@@H]7OC[C@H](O)[C@@H](O)[C@@H]7O[C@@H]7OC(CO)C(O)[C@@H](O)[C@@H]7O)C6O[C@@H]6OC(CO)C(O)C(O)C6O)[C@@](C)(CO)[C@@H]5CC[C@]4(C)[C@]3(C)CC(O)[C@@]12CO (stereo partly specified) | -1 | 45* | 9 | 26* | 5 | 1
CCCCNS(=O)(=O)/C=C/c1ccccc1CNC(=O)OC(C)(C)C | -6 | -2 | x | 3 | 13 | x
CCCC(C)NC(=O)CC1Oc2ccccc2NC1=O (stereo unspecified) | 0 | 6 | x | 2 | 5 | x
O=C(O)c1ccc(C2(c3ccc(C(=O)O)cc3)OC(=O)c3ccccc32)cc1 | 0 | -3 | 8 | 5 | 4 | 1
CC1(c2nnnn2Cc2ccccc2)CCC(=O)N1CCc1c[nH]c2ccccc12 (stereo unspecified) | 2 | 0 | x | -3 | 3 | -3
Cc1ccc2c(c1)N(CCC(=O)NC1CCCCC1)C(=O)CO2 | 1 | -3 | 1 | 1 | 22* | 0
Cc1ccc(Cc2c(-c3ccc(C#N)cc3)nc3ccc(Cl)cn23)cc1 | -6 | 23 | x | 3 | 2 | 11
O=C(CCCCCNC(=O)c1ccccc1)N/N=C/c1ccc(O)cc1O | 11 | -2 | -7 | -4 | 21* | 1
O=[N+]([O-])c1ccc(S(=O)(=O)Nc2ccc(-c3csc(-c4ccccc4)n3)cc2)cc1 | -5 | 79* | x | 3 | -2 | x
COc1ccccc1Cc1c(C(C)(C)C)nc2c(C)cc(Br)cn12 | 2 | 9 | x | 0 | 23* | x
C/C(=N/NC(=O)C1CC1(c1ccccc1)c1ccccc1)c1ccco1 (stereo unspecified) | 2 | -1 | 1 | -1 | 28* | -1
Cc1ccc(-c2cc(-c3nnc4sc(COc5ccccc5)nn34)[nH]n2)cc1 | -1 | 7 | x | 0 | -3 | x
O=C(Nc1ccc(-c2cc3ccccc3oc2=O)c(Cl)c1)c1cccnc1 | 5 | 1 | -1 | -2 | 0 | 38*
Cc1ccc(CN2CCCCC(NC(=O)C(C)(C)C)C2=O)cc1 (stereo unspecified) | -1 | 0 | x | 2 | 0 | x
Cc1cc(C)cc(Cn2cc(CN3CC(N4CCN(C)CC4)CS3(=O)=O)nn2)c1 (stereo unspecified) | 5 | 3 | x | -1 | 24* | -2
CNC(=O)c1sc(-c2ccccc2)nc1C | 0 | 1 | -3 | -1 | 33* | -5
C=CCN1C(=O)[C@@H](CC(=O)NCCCCc2ccccc2)[C@]2(C(=O)OC)CCCCC=C12 | -2 | 0 | x | -2 | 0 | x
SMILES | MBD2 inh | rCAG binder | ATG4B inh | LEDGF integ inh | UHRF1 MBD2 ctr | CSN inh
O=C(N[C@H](Cc1ccccc1)C(=O)N1CCN(c2ccc(Cl)cn2)CC1)[C@H]1O[C@@H](n2ccc(=O)[nH]c2=O)[C@H](O)[C@@H]1O | -2 | 1 | x | 0 | 1 | x
COc1ccc(O)c(C(=O)c2cnn(-c3ccccn3)c2)c1 | 1 | -1 | -6 | 7 | 0 | 3
Cc1cc(C)nc(SCc2ccc(C(=O)NN=C3C4CC5CC(C4)CC3C5)cc2)n1 | 3 | 3 | -9 | -2 | -4 | -1
COCCN(CCOC)C(=O)[C@@H](Cc1ccccc1)NC(=O)[C@H]1O[C@@H](n2ccc(N)nc2=O)[C@H](O)[C@@H]1O | 1 | 2 | x | 6 | -3 | x
COP(=O)(O)C[C@@H]1CCc2cc(C)cc([C@H](CC(C)C)NC(=O)OCc3ccccc3)c2O1 | 6 | 26 | x | -5 | 5 | x
O=C(CCc1ccc(O)c(O)c1)N/N=C/c1ccc2c(c1)OCO2 | 9 | 3 | -1 | 33* | 21* | -4
Cc1ccc(OCC(=O)c2cc(C)c(C)cc2C)c([N+](=O)[O-])n1 | 0 | 14 | 2 | 3 | -6 | -3
COc1ccc(Cc2c(C(C)(C)C)nc3ccc(C)cn23)c(C)c1 | 9 | 5 | x | 3 | 24* | 8
Cc1sc2c(c1C)C(=O)/C(=C\Nc1ccncc1)S(=O)(=O)N2C | -7 | -1 | 3 | 1 | -2 | 35*
Cc1ccccc1CN1CCCCC(NC(=O)Cc2cccs2)C1=O (stereo unspecified) | 4 | 4 | x | 2 | -3 | x
CCc1ccccc1NS(=O)(=O)c1c(C(=O)N2CCCCCC2)c(C)n(C)c1C | 2 | -8 | -3 | -2 | 21* | 0
Cc1c(NC(=O)C2CCCN(S(=O)(=O)c3c(C(C)C)cc(C(C)C)cc3C(C)C)C2)c(=O)n(-c2ccccc2)n1C (stereo unspecified) | 3 | 7 | x | 0 | -3 | x
Cc1[nH]c2ccccc2c1/C=N/Nc1ccc([N+](=O)[O-])cc1S(=O)(=O)Nc1ccc(Cl)cc1 | 8 | 10 | -5 | -2 | 12 | 44*
CCOC(=O)C1=CN(Cc2cccc(F)c2)S(=O)(=O)N(C)C1c1ccccc1 (stereo unspecified) | 1 | 1 | 8 | 1 | 1 | 103*
O=C(c1cc(-c2cccc(Cl)c2)nc2ccccc12)N1CCN(c2ccccn2)CC1 | 3 | 1 | -4 | -1 | -1 | 4
NC(=O)C[n+]1cccc(CNC(=O)c2ccc(OC(F)F)cc2)c1 | 4 | 1 | -4 | -5 | 77* | -8
O=C(NCCCc1ccccc1)C1CCC(=O)N(Cc2ccc(Cl)cc2)C1 (stereo unspecified) | 6 | -9 | 5 | -4 | 21* | -1
O=C(OCc1cc(=O)n2c(n1)sc1ccccc12)c1ccc(O)cc1O | 6 | 21 | 2 | 5 | 3 | 10
Cc1ccccc1CC(=O)NCC1CCCCC1 | 2 | -5 | -4 | 6 | 40* | 0
